Results on 29 compounds are retold here after ChEMBL document CHEMBL1134783, “N-Arylsulfonylindole derivatives as serotonin 5-HT(6) receptor ligands” (J Med Chem, 2001).

Assay [1] addresses T1, 5-hydroxytryptamine receptor 6 (Homo sapiens, UniProt P50406). Description: Binding affinity as displacement of [3H]5-HT binding to 5-hydroxytryptamine 6 receptor in HeLa cells. In kind it is cell-based. The method, boiled down:
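Human 5-HT6 stably expressed in HeLa cells; washed membranes in 50 mM Tris, 0.03% ascorbic acid, pH 7.6. Nonspecific binding defined with 10 µM 5-HT. Filtration and scintillation counting; one-site fit gave IC50, converted to Ki by Cheng-Prusoff. Geometric mean of ≥3 experiments, each in duplicate.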
For orientation: Displacement assays read how much labelled ligand stays bound in the presence of the test substance.

Assay [2] deals with 5-hydroxytryptamine receptor 1D (Homo sapiens, UniProt P28221). The assay can be described thus: Binding affinity against 5-hydroxytryptamine 1D receptor in CHO cells using [3H]5-HT as radioligand. In kind it is cell-based.
Assay [3] has as its target T2, 5-hydroxytryptamine receptor 1A (Homo sapiens, UniProt P08908).
T2 sequence (P08908 whole entry): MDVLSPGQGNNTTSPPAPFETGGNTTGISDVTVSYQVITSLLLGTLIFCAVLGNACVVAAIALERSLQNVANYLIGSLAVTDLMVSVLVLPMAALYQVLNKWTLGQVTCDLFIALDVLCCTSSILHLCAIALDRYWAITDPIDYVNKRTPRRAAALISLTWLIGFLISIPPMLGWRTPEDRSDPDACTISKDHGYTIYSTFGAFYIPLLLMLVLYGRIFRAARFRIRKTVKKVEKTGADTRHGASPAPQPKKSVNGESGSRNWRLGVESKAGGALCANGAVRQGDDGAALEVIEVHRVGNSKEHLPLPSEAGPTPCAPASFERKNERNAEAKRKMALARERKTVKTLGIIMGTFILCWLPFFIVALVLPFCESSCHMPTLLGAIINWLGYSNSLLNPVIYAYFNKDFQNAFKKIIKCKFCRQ
Description: Binding affinity against 5-hydroxytryptamine 1A receptor in HeLa cells was determined using [3H]5-HT. In kind it is cell-based.

In assay [4] the target is T3, 5-hydroxytryptamine receptor 1F (Homo sapiens, UniProt P30939).
T3 sequence (P30939 whole entry): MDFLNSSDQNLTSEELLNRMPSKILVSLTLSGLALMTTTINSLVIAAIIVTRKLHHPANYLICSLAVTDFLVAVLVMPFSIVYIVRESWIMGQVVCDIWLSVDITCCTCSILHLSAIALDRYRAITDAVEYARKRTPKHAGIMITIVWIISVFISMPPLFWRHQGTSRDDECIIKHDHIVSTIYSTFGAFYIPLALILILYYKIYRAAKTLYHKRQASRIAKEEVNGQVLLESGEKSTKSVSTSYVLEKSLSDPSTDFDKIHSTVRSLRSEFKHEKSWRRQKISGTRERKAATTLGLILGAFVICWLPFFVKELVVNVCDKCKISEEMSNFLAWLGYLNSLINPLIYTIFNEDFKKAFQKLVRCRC
Description: Binding affinity against 5-hydroxytryptamine 1F receptor in CHO cells using [3H]5-HT radioligand. Format: cell-based.

In assay [5] the target is D(2) dopamine receptor (Homo sapiens, UniProt P14416). Description: Binding affinity against dopamine receptor D2 using [3H]spiperone radioligand in CHO cells. In kind it is cell-based.
The target of assay [6] is T4, D(4) dopamine receptor (Homo sapiens, UniProt P21917).
T4 sequence (P21917 whole entry): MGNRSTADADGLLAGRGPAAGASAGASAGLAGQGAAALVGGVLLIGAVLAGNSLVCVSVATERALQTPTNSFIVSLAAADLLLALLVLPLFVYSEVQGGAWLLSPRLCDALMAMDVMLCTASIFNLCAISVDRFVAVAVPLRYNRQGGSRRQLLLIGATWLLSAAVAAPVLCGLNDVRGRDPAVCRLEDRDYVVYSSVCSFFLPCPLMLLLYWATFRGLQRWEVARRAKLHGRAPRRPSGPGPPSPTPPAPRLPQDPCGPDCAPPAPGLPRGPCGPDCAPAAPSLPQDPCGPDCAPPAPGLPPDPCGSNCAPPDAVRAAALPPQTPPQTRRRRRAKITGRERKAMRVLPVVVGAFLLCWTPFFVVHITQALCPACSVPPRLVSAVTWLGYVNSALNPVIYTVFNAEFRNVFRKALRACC
Description: Binding affinity against dopamine receptor D4 cloned in HEK 293 cells using [3H]spiperone radioligand. Format: cell-based, HEK293.

The target in assay [7] is 5-hydroxytryptamine receptor 1B (Homo sapiens, UniProt P28222). Description: Binding affinity against 5-hydroxytryptamine 1B receptor in CHO cells using [3H]5-HT as radioligand. Format: cell-based.
For assay [8], the target named is 5-hydroxytryptamine receptor 2A (Rattus norvegicus, UniProt P14842). The assay can be described thus: Binding affinity for 5-hydroxytryptamine 2 receptor of rat cortical membrane using [3H]DOB radioligand.
Assay [9] addresses 5-hydroxytryptamine receptor 7 (Homo sapiens, UniProt P34969). Description: Binding affinity for 5-hydroxytryptamine 7 receptor human cloned receptors in CHO cells using [3H]5-HT. In kind it is cell-based.
Assay [10] deals with D(3) dopamine receptor (Homo sapiens, UniProt P35462). Description: Binding affinity against dopamine receptor D3 in HEK 293 cells using [3H]spiperone radioligand. Format: cell-based, HEK293.
The target in assay [11] is T1, 5-hydroxytryptamine receptor 6. Description: Binding affinity as displacement of [3H]5-HT binding to 5-hydroxytryptamine 6 receptor in HeLa cells. Format: cell-based. The method, boiled down:
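Membranes from HeLa cells stably expressing cloned human 5-HT6 receptor, in 50 mM Tris with 0.03% ascorbic acid, pH 7.6. […] Nonspecific binding defined by 10 µM 5-HT. Filtration, then scintillation counting. One-site fit gave IC50, converted to Ki by Cheng-Prusoff. Geometric mean of ≥3 independent duplicate runs.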

The target of assay [12] is 5-hydroxytryptamine receptor 5A (Rattus norvegicus, UniProt P35364). Description: Binding affinity against 5-hydroxytryptamine 5A receptor in HEK 293 cells was determined using [3H]LSD as radioligand. Format: cell-based, HEK293.
Assay [13] has as its target T3, 5-hydroxytryptamine receptor 1F. Description: Binding affinity against 5-hydroxytryptamine 1F receptor in CHO using [3H]5-HT radioligand.

Sequence of 5-hydroxytryptamine receptor 1D (P28221 whole entry): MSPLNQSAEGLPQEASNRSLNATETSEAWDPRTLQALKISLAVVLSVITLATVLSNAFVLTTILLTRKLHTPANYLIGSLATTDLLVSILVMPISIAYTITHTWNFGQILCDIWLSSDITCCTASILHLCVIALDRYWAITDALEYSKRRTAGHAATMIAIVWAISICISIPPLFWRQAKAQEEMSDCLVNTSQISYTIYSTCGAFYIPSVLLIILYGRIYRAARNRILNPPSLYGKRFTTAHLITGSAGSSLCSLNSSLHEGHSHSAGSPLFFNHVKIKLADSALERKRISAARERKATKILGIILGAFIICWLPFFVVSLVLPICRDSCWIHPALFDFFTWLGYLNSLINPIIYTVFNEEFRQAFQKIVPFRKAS
Sequence of 5-hydroxytryptamine receptor 5A (P35364 whole entry): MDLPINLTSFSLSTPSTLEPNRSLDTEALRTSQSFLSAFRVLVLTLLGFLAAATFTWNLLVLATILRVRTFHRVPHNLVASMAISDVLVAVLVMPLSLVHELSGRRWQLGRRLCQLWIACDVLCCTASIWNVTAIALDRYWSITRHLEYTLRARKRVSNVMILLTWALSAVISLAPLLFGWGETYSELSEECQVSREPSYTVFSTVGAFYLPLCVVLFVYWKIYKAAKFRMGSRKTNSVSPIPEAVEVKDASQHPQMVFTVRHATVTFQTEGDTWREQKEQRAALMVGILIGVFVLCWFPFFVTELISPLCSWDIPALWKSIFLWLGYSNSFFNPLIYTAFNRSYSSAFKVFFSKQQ
Sequence of 5-hydroxytryptamine receptor 7 (P34969 whole entry): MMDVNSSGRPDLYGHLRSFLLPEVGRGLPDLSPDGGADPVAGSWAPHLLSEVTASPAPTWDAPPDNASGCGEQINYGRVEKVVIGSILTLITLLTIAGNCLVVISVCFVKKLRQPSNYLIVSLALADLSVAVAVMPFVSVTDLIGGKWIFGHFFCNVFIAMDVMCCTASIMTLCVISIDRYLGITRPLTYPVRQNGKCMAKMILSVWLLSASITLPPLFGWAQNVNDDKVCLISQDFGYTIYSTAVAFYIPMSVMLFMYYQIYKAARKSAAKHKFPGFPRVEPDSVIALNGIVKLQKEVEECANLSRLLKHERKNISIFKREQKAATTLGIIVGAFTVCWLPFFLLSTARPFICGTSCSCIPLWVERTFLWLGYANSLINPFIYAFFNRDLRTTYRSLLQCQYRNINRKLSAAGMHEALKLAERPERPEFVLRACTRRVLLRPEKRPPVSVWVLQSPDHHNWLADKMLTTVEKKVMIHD
Sequence of D(3) dopamine receptor (P35462 whole entry): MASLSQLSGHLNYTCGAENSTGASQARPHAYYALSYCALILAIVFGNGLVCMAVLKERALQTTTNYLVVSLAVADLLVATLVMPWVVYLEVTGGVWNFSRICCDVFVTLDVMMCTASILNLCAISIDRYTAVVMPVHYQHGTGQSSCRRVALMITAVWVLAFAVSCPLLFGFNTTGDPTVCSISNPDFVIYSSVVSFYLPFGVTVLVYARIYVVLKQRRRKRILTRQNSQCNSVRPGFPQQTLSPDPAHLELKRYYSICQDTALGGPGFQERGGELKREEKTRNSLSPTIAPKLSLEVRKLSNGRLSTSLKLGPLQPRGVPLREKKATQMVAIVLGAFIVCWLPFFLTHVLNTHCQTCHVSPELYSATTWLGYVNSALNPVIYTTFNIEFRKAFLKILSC
Sequence of D(2) dopamine receptor (P14416 whole entry): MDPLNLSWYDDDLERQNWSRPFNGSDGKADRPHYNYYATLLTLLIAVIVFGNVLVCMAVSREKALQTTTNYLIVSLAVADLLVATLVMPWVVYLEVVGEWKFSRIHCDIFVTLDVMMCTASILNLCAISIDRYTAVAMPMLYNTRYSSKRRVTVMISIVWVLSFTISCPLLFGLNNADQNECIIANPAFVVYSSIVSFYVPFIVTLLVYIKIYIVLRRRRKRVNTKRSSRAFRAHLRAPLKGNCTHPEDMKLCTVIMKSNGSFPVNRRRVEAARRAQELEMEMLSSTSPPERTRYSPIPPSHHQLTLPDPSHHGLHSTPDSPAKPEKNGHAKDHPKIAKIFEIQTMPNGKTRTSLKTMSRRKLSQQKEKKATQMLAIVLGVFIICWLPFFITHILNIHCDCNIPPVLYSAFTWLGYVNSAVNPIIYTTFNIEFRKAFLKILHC
Sequence of 5-hydroxytryptamine receptor 2A (P14842 whole entry): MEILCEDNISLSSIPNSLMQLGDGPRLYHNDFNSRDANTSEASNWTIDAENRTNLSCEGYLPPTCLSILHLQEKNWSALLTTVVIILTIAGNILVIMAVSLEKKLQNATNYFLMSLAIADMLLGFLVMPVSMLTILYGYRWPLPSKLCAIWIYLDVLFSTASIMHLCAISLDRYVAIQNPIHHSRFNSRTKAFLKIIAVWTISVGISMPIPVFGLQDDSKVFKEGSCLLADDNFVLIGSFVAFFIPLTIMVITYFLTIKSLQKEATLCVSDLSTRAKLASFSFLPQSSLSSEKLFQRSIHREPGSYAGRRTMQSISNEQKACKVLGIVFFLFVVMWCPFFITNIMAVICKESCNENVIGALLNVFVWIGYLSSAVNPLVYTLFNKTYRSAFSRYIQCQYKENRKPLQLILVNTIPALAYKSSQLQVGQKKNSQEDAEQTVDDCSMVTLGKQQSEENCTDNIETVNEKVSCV
T1 sequence (P50406 whole entry): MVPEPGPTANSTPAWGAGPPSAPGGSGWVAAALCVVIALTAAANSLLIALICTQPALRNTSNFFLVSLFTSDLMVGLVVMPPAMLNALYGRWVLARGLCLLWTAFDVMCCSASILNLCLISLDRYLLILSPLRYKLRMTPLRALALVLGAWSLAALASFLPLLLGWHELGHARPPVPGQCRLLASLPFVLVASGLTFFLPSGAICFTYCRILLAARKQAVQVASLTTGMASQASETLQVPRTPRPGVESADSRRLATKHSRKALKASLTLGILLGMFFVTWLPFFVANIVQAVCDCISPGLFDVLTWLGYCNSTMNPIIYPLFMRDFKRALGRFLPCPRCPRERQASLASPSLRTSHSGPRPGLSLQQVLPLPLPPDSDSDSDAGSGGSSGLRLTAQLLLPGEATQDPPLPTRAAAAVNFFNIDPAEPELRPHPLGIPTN
Sequence of 5-hydroxytryptamine receptor 1B (P28222 whole entry): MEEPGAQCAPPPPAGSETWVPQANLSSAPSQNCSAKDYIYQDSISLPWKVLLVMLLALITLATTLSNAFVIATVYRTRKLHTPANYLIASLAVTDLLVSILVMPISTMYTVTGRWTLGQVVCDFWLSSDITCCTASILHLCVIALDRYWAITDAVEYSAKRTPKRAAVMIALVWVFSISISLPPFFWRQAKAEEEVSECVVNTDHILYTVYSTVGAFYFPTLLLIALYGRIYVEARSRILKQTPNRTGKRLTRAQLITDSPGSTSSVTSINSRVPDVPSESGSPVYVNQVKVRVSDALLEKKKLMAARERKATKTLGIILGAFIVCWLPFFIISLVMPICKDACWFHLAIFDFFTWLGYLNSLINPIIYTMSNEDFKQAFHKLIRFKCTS

For `COc1ccc2c(c1)c(CCN)cn2S(=O)(=O)c1ccccc1`, in assay [1], the affinity corresponds to a Ki of 40 nM.

Turning to `CN(C)CCc1cccc2[nH]c(C(=O)c3ccccc3)cc12`, in assay [1], the inhibition constant (Ki) worked out at 260 nM.

The compound `COc1ccc2[nH]c(C)c(CCN(C)C)c2c1` yielded a Ki in assay [1] of 89 nM.

In assay [1], `CN(C)CCc1cn(S(=O)(=O)c2ccccc2)c2ccc(O)cc12` registered an inhibitory constant (Ki) of 19 nM.

In assay [1], `COc1cccc(Cc2noc(-c3[nH]c4ccccc4c3CCN(C)C)n2)c1` displayed an inhibition constant Ki of 1.3 nM.

`COc1ccc2c(c1)c(CCN(C)C)cn2S(=O)(=O)c1ccc(Cl)cc1`: the affinity in [1] corresponds to a Ki of 17 nM.

On to `CCOC(=O)c1[nH]c2ccccc2c1CCN(C)C`, for which the Ki in [2] is 330 nM; in assay [3], 1800 nM; in assay [4] it was 2000 nM; in assay [5], 59 nM; in [6], 1600 nM; in [7] it was 910 nM. The inhibitory constant (Ki) in assay [1] was determined as 20 nM; in assay [8], 130 nM; in [9] it was 510 nM; in assay [10] it was 110 nM.

`COc1ccc(S(=O)(=O)n2cc(CCN(C)C)c3cc(OC)ccc32)cc1` gave a Ki in assay [1] of 26 nM.

In assay [11], `CN(C)CCCc1cccc2c1ccn2S(=O)(=O)c1ccccc1` gave a Ki of 7.9 nM.

In assay [1], `COc1ccc2c(c1)c(CCN1CCOCC1)cn2S(=O)(=O)c1ccccc1` showed a Ki of 1700 nM.

In assay [1], `COc1ccc2c(c1)c(CCN(C)C)cn2S(=O)(=O)c1cccc(Cl)c1` came in with a Ki of 7.9 nM.

In assay [1], `COc1ccc2c(c1)c(CCN(C)C)cn2S(=O)(=O)c1cccs1` gave an inhibition constant Ki of 8.3 nM.

For the compound `COc1ccc2c(c1)c(CCN(C)C)cn2S(=O)(=O)c1ccccc1`, the Ki in [2] is 720 nM; in assay [4], 2500 nM; in assay [5] it was 210 nM; in assay [6] it was above 3200 nM; in assay [7], 2200 nM; in assay [8], 65 nM. In addition, the Ki in [12] was above 5000 nM; in [9] it was 1900 nM; in assay [10], 80 nM.

`CN(C)CCc1cn(C(=O)OC(C)(C)C)c2ccc(O)cc12` had an inhibitory constant (Ki) in assay [1] of 370 nM.

For the compound `Cc1ccc(S(=O)(=O)n2cc3c4c(cccc42)[C@H](O)[C@@H](N(C)C)C3)cc1`, the Ki is 3900 nM in assay [2]; above 5600 nM in assay [3]; above 1700 nM in assay [5]; above 3200 nM in assay [6]; 3100 nM in assay [7]; 7.2 nM in assay [1]. Further, the inhibition constant (Ki) is 320 nM in [8], above 6400 nM in assay [12], above 5800 nM in assay [9] and 3700 nM in assay [10].

In assay [1], `COc1ccc2c(c1)c(CCN(C)C)cn2S(=O)(=O)c1ccccc1Cl` displayed an inhibition constant (Ki) of 11 nM.

With `COc1ccc2c(c1)C(CCN(C)C)CN2S(=O)(=O)c1ccccc1` (stereo not given), the inhibitory constant (Ki) in assay [1] worked out at 63 nM.

Regarding `COc1ccc2c(c1)c(CCN(C)C)c(C)n2S(=O)(=O)c1ccccc1`, the Ki in assay [1] worked out at 12 nM.

As for `CN(C)CCc1cn(C(=O)c2ccccc2)c2ccc(O)cc12`, the Ki in assay [2] was 180 nM; in assay [13], 29 nM; in assay [3], 620 nM; in [5], above 2200 nM; in assay [6], above 3900 nM; in assay [7], 420 nM. Further, the inhibition constant (Ki) was 54 nM in assay [1]; 200 nM in assay [8]; 4500 nM in assay [12]; 1600 nM in assay [9]; above 3500 nM in assay [10].

For `CN(C)CCc1cccc2c1cc(C(=O)c1ccccc1)n2S(=O)(=O)c1ccccc1`, the inhibition constant (Ki) in assay [2] is 98 nM; in [3] it was 480 nM; in assay [4], 570 nM; in assay [5], 750 nM; in [6], above 3200 nM; in assay [7] it was 190 nM. Besides, the Ki in [1] is 3 nM; in assay [8], 6.6 nM; in [12], 1600 nM; in [9] it was 1300 nM; in assay [10], 66 nM.

On to `CN(C)CCc1cccc2c1ccn2S(=O)(=O)c1ccccc1`, for which the inhibition constant Ki in assay [2] was 9.3 nM; in [3] it was 170 nM; in [4], 3.9 nM; in assay [5] it was 1600 nM; in assay [6], above 3200 nM; in [7] it was 11 nM. In addition, the inhibition constant Ki in assay [1] is 1.5 nM; in assay [8] it was 18 nM; in assay [12], 3400 nM; in [9], 460 nM; in assay [10], 300 nM.

Compound `CO[C@H]1c2cccc3c2c(cn3S(=O)(=O)c2ccc(C)cc2)C[C@@H]1N(C)C` yielded a Ki in assay [1] of 130 nM.

`COc1ccc2c(c1)c(CCN(C)C)cn2S(=O)(=O)c1ccc(C)cc1` returned a Ki in [1] of 45 nM.

Compound `CN(C)CCc1cn(S(=O)(=O)c2ccccc2)c2ccc(C#N)cc12` gave an inhibition constant Ki in [1] of 33 nM.

The compound `CN(C)CCc1cn(S(C)(=O)=O)c2ccccc12` displayed a Ki in [1] of 620 nM.

For `NCCc1cccc2c1ccn2S(=O)(=O)c1ccccc1`, the Ki is 4.5 nM in [2]; 140 nM in [3]; 47 nM in [4]; above 1700 nM in assay [5]; above 3200 nM in [6]; 6.5 nM in assay [7]. Also, the Ki in assay [1] was found to be 2.4 nM; in assay [8], 4.8 nM; in assay [12], 1200 nM; in assay [9], 29 nM; in assay [10] it was 940 nM.

Take `COc1ccc2c(c1)c(CCN(C)C)cn2S(=O)(=O)c1ccc2ccccc2c1`: in assay [1], affinity was put at a Ki of 9.8 nM.

Compound `CN(C)CCc1cn(S(=O)(=O)c2ccccc2)c2ccc(OCc3ccccc3)cc12` had a Ki in [1] of 320 nM.

Regarding `CN(C)CCc1cn(S(=O)(=O)c2ccccc2)c2ccccc12`, the inhibitory constant (Ki) in assay [2] is 510 nM; in assay [3] it was 520 nM; in assay [4], 770 nM; in assay [5], 62 nM; in [6], above 3200 nM; in assay [7] it was 2300 nM. For the same compound, the Ki came to 2.9 nM in assay [1]; 84 nM in assay [8]; 4000 nM in assay [12]; 3700 nM in [9]; 23 nM in assay [10].

For orientation: Ki means a measure of affinity in units of concentration, obtained from inhibition or displacement. Lower therefore signals tighter binding.
